Assay results as given in ChEMBL document CHEMBL1134779, “Synthesis and characterization of the antitumor activities of analogues of meridine, a marine pyridoacridine alkaloid” (J Med Chem, 2001).

Experiments:
[1] = tested on: A-427; test: In vitro inhibition of A-427 (human lung cancer) cell growth.; assay type: functional, cell-based
Summary of the method: (§1)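 Human cancer lines from ATCC, grown at 37 °C in sealed dishes in Eagle's MEM with 5% FCS. Cells were seeded at 40000 cells/mL and plated for 24 h before drug exposure. Six concentrations from 10^-5 to 10^-10 M were tested. Growth was read by MTT reduction to formazan at 570 nm (reference 630 nm), in sextuplicate. IC50 is the concentration giving 50% growth reduction versus control.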

[2] = tested on: A549; test: In vitro inhibition of A549 (human lung cancer) cell growth.; assay type: functional, cell-based; summary of the method: as §1
[3] = tested on: J82; test: In vitro inhibition of J82 (human bladder cancer) cell growth.; assay type: functional, cell-based; summary of the method: as §1
[4] = tested on: MCF7; test: In vitro inhibition of MCF-7 (human breast cancer) cell growth.; assay type: functional, cell-based; summary of the method: as §1
[5] = tested on: PC-3; test: In vitro inhibition of PC-3 (human prostate cancer) cell growth.; assay type: functional, cell-based; summary of the method: as §1
[6] = In vitro inhibition of T24 (human bladder cancer) cell growth.; assay type: functional, cell-based; conditions: T-24; summary of the method: as §1
[7] = tested on: T47D; test: In vitro inhibition of T-47D (human breast cancer) cell growth.; assay type: functional, cell-based; summary of the method: as §1
[8] = tested on: U373 MG; test: In vitro inhibition of U-373 MG (human glioblastoma) cell growth.; assay type: functional, cell-based, U-373MG ATCC; summary of the method: as §1
[9] = tested on: HCT-15; test: In vitro inhibition of HCT-15 (human colon cancer) cell growth.; assay type: functional, cell-based; summary of the method: as §1
[10] = tested on: LoVo; test: In vitro inhibition of LoVo (human colon cancer) cell growth.; assay type: functional, cell-based; summary of the method: as §1
[11] = tested on: U-87 MG; test: In vitro inhibition of U-87 MG (human glioblastoma) cell growth.; assay type: functional, cell-based, U-87MG ATCC; summary of the method: as §1
[12] = tested on: SW1088 (human); test: In vitro inhibition of SW1088 (human astrocytoma) cell growth.
[13] = tested on: T47D; test: Ctotoxic related antitumor activity against human cancer cell lines T-47 D; assay type: functional, cell-based; summary of the method: as §1

`Nc1ccnc2c1C(=O)c1c(-c3ccccc3NC(=O)C(F)(F)F)ccnc1C2=O` showed an IC50 [1] of 500 nM, an IC50 [2] of 600 nM and an IC50 [3] of 2700 nM. The IC50 [4] was 800 nM, the IC50 [5] was 600 nM and the IC50 [6] was 700 nM. The IC50 [7] was 1200 nM, the IC50 [8] was 900 nM and the IC50 [9] was 600 nM. The IC50 [10] was 700 nM, the IC50 [11] was 300 nM and the IC50 [12] was 800 nM.
`O=C1c2nccc(Cl)c2-c2nc3ccccc3c3ccnc1c23` gave an IC50 [1] of 900 nM, an IC50 [2] of 7 nM and an IC50 [3] of 90 nM. The IC50 [4] was 80 nM, the IC50 [5] was 500 nM and the IC50 [6] was 90 nM. The IC50 [7] was 2700 nM, the IC50 [8] was 100 nM and the IC50 [9] was 100 nM. It also gave an IC50 [10] of 50 nM, an IC50 [11] of 20 nM and an IC50 [12] of 4300 nM.
For `COc1ccnc2c1-c1nc3ccccc3c3ccnc(c13)C2=O`, the IC50 [1] was 5 nM, the IC50 [2] was 0.3 nM and the IC50 [3] was 0.9 nM. It also gave an IC50 [4] of less than 0.1 nM, an IC50 [5] of 60 nM and an IC50 [6] of 6 nM. It also gave an IC50 [7] of 30 nM, an IC50 [8] of less than 0.1 nM and an IC50 [9] of 2 nM. It also gave an IC50 [10] of 0.3 nM, an IC50 [11] of less than 0.1 nM and an IC50 [12] of 60 nM.
`O=C1c2ncccc2-c2nc3ccccc3c3ccnc1c23` showed an IC50 [1] of 0.8 nM, an IC50 [2] of 20 nM and an IC50 [3] of 7 nM. The IC50 [4] was 0.9 nM, the IC50 [5] was 40 nM and the IC50 [6] was less than 0.1 nM. For the same molecule, the IC50 [7] was 10 nM, the IC50 [8] was 0.7 nM and the IC50 [9] was 5 nM. It also gave an IC50 [10] of 20 nM, an IC50 [11] of less than 0.1 nM and an IC50 [12] of 60 nM.
Molecule `Nc1ccnc2c1-c1nc3ccccc3c3ccnc(c13)C2=O` has an IC50 [1] of 60 nM, an IC50 [2] of 80 nM and an IC50 [3] of 700 nM. For the same molecule, the IC50 [4] was 90 nM, the IC50 [5] was 500 nM and the IC50 [6] was 70 nM. For the same molecule, the IC50 [7] was 600 nM, the IC50 [8] was 100 nM and the IC50 [9] was 300 nM. The IC50 [10] was 90 nM, the IC50 [11] was 70 nM and the IC50 [12] was 80 nM.
Work on `COc1ccnc2c1C(=O)c1c(-c3ccccc3NC(=O)C(F)(F)F)ccnc1C2=O` yielded an IC50 [1] of 50 nM, an IC50 [2] of less than 0.1 nM and an IC50 [3] of 0.9 nM. It also gave an IC50 [4] of 0.3 nM, an IC50 [5] of 50 nM and an IC50 [6] of 7 nM. It also gave an IC50 [7] of 30 nM, an IC50 [8] of less than 0.1 nM and an IC50 [9] of 2 nM. For the same molecule, the IC50 [10] was 0.1 nM, the IC50 [11] was less than 0.1 nM and the IC50 [12] was 50 nM.
`O=C1c2nccc([N+](=O)[O-])c2-c2nc3ccccc3c3ccnc1c23` gave an IC50 [1] of 2400 nM, an IC50 [2] of 800 nM and an IC50 [3] of 500 nM. The IC50 [4] was 70 nM, the IC50 [5] was 4200 nM and the IC50 [6] was 700 nM. It also gave an IC50 [7] of 600 nM, an IC50 [8] of 90 nM and an IC50 [9] of 600 nM. For the same molecule, the IC50 [10] was 90 nM, the IC50 [11] was 70 nM and the IC50 [12] was 5500 nM.
Work on `CC(=O)Nc1ccnc2c1C(=O)c1c(-c3ccccc3NC(=O)C(F)(F)F)ccnc1C2=O` yielded an IC50 [1] of 60 nM, an IC50 [2] of 70 nM and an IC50 [3] of 3500 nM. The IC50 [4] was 90 nM, the IC50 [5] was 2700 nM and the IC50 [6] was 400 nM. The IC50 [7] was 300 nM, the IC50 [8] was 90 nM and the IC50 [9] was 90 nM. For the same molecule, the IC50 [10] was 70 nM, the IC50 [11] was 60 nM and the IC50 [12] was 90 nM.
`CN(C)c1ccnc2c1C(=O)c1c(-c3ccccc3NC(=O)C(F)(F)F)ccnc1C2=O` gave an IC50 [1] of 70 nM, an IC50 [2] of 60 nM and an IC50 [3] of 2000 nM. The IC50 [4] was 100 nM, the IC50 [5] was 600 nM and the IC50 [6] was 300 nM. For the same molecule, the IC50 [7] was 700 nM, the IC50 [8] was 300 nM and the IC50 [9] was 200 nM. The IC50 [10] was 100 nM, the IC50 [11] was 60 nM and the IC50 [12] was 400 nM.
With `CCOC(=O)c1cnc2c(c1)C(=O)c1c(-c3ccccc3NC(=O)C(F)(F)F)ccnc1C2=O` the IC50 [1] was 600 nM, the IC50 [2] was 90 nM and the IC50 [3] was 5200 nM. For the same molecule, the IC50 [4] was 500 nM, the IC50 [5] was 1300 nM and the IC50 [6] was 600 nM. It also gave an IC50 [13] of 2600 nM, an IC50 [8] of 400 nM and an IC50 [9] of 100 nM. For the same molecule, the IC50 [10] was 800 nM, the IC50 [11] was 80 nM and the IC50 [12] was 800 nM.
`O=C1c2nccc(O)c2-c2nc3ccccc3c3ccnc1c23` [MERIDINE] showed an IC50 [1] of 200 nM, an IC50 [2] of 80 nM and an IC50 [3] of 8200 nM. The IC50 [4] was 90 nM, the IC50 [5] was 500 nM and the IC50 [6] was 50 nM. For the same molecule, the IC50 [7] was 70 nM, the IC50 [8] was 100 nM and the IC50 [9] was 200 nM. The IC50 [10] was 70 nM, the IC50 [11] was 100 nM and the IC50 [12] was 2000 nM.
